The results in this text go back to ChEMBL document CHEMBL4152308, “Synthesis and biological evaluation of novel 2-oxo-1,2-dihydroquinoline-4-carboxamide derivatives for the treatment of esophageal squamous cell carcinoma” (Eur J Med Chem, 2018).

For orientation: IC50 means the concentration at which inhibition is half-maximal. Higher therefore signals weaker potency.

For one assay, the system named is KYSE-410. The assay can be described thus: Antiproliferative activity against human KYSE410 cells after 72 hrs by MTT assay. In kind it is functional, cell-based. The following applies: KYSE-410, 72 h. In short, it runs like this:
(§1)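 Cells grown as monolayers at 37 °C, 5% CO2, mycoplasma-checked, in exponential phase. Cells seeded in 96-well plates, 24 h attachment, then compound added for 72 h. MTT 0.3 mg/mL for 3 h at 37 °C, DMSO solubilization, absorbance at 570 nm. Inhibition = (1 − A/C) × 100%. IC50 from log(concentration) vs % inhibition plot; triplicate wells, SD from ≥3 independent experiments.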

Another assay relates to KYSE-70 cell line. Put plainly: Antiproliferative activity against human KYSE-70 cells after 72 hrs by MTT assay. In kind it is functional, cell-based. The following applies: KYSE-70, 72 h. Summed up:
as §1
In general terms: Tetrazolium dyes change colour on reduction, which living cells bring about.

For the compound `O=C(Nc1cc(F)cc(F)c1)c1cc(=O)[nH]c2cc(O)ccc12`, the IC50 in the assay on KYSE-410 and in the assay with KYSE-70 cell line was over 20 µM throughout.

`O=C(Nc1ccc(C(F)(F)F)cc1)c1cc(=O)[nH]c2cc(Br)ccc12`: the IC50 in the assay on KYSE-410 and in the assay with KYSE-70 cell line was over 20 µM throughout.

Turning to `O=C(Nc1cccc(F)c1)c1cc(=O)[nH]c2cc(F)ccc12`, the IC50 in the assay with KYSE-410 and with KYSE-70 cell line was over 20 µM each time.

With `COc1ccc2c(C(=O)Nc3cc(F)cc(F)c3)cc(=O)[nH]c2c1`, the IC50 in the assay with KYSE-410 and in the assay on KYSE-70 cell line was over 20 µM in each case.

Turning to `C#Cc1ccc2c(C(=O)Nc3cccc(F)c3)cc(=O)[nH]c2c1`, the IC50 in the assay with KYSE-410 is 9.7 µM; with KYSE-70 cell line, 9.5 µM.

Consider `CC(C)(C)c1ccc(-c2ccc3c(C(=O)Nc4cccc(F)c4)cc(=O)[nH]c3c2)cc1`, for which the IC50 in the assay on KYSE-410 and in the assay on KYSE-70 cell line was over 20 µM in each case.

On to `O=C(Nc1ccc(Cl)cc1)c1cc(=O)[nH]c2cc(Br)ccc12`, for which the IC50 with KYSE-410 and with KYSE-70 cell line was over 20 µM throughout.

Consider `O=C(Nc1ccc(F)cc1F)c1cc(=O)[nH]c2cc(Br)ccc12`, for which the IC50 in the assay with KYSE-410 and in the assay on KYSE-70 cell line was over 20 µM each time.

On to `O=C(Nc1cccc(F)c1)c1cc(=O)n(Cc2ccccc2)c2cc(Br)ccc12`, for which the half-maximal inhibitory concentration (IC50) in the assay with KYSE-410 and in the assay with KYSE-70 cell line was over 20 µM throughout.

For the compound `O=C(Nc1cc(F)cc(F)c1)c1cc(=O)[nH]c2cc(Cl)ccc12`, the IC50 is 11 µM with KYSE-410 and 9 µM in the assay on KYSE-70 cell line.

Consider `O=C(Nc1cccc(F)c1)c1cc(=O)[nH]c2cc(-c3ccc(F)c(CO)c3)ccc12`, for which the IC50 in the assay with KYSE-410 and in the assay with KYSE-70 cell line was over 20 µM throughout.

As for `O=C(Nc1cc(F)cc(F)c1)c1cc(=O)[nH]c2cc(C(F)(F)F)ccc12`, the IC50 was found to be 17.9 µM in the assay on KYSE-410 and 14.2 µM in the assay with KYSE-70 cell line.

For the compound `O=C(Nc1cccc(F)c1)c1cc(=O)n(O)c2ccccc12`, the IC50 in the assay with KYSE-410 and in the assay with KYSE-70 cell line was over 20 µM throughout.

As to `O=C(c1ccnc2cc(Br)ccc12)N1CCCCC1`, the IC50 in the assay on KYSE-410 and with KYSE-70 cell line was over 20 µM throughout.

For the compound `Cc1cc(-c2ccc3c(C(=O)Nc4cccc(F)c4)cc(=O)[nH]c3c2)c(C)cc1F`, the IC50 in the assay with KYSE-410 and in the assay with KYSE-70 cell line was over 20 µM in each case.

On to `O=C(Nc1cc(F)c(F)c(F)c1)c1cc(=O)[nH]c2cc(Br)ccc12`, for which the IC50 in the assay on KYSE-410 and in the assay with KYSE-70 cell line was over 20 µM throughout.

On to `O=C(Nc1cc(F)ccc1F)c1cc(=O)[nH]c2cc(Br)ccc12`, for which the IC50 in the assay on KYSE-410 and in the assay on KYSE-70 cell line was over 20 µM each time.

For `O=C(Nc1cccc(F)c1)c1cc(=O)[nH]c2cc(C3CC3)ccc12`, the IC50 in the assay with KYSE-410 and in the assay on KYSE-70 cell line was over 20 µM each time.

For `O=C(Nc1cccc(Cl)c1)c1cc(=O)[nH]c2cc(Br)ccc12`, the IC50 with KYSE-410 and in the assay on KYSE-70 cell line was over 20 µM each time.

Turning to `C=Cc1ccc2c(C(=O)Nc3cccc(F)c3)cc(=O)[nH]c2c1`, the IC50 is 13.6 µM in the assay on KYSE-410 and 9.7 µM in the assay with KYSE-70 cell line.

For `COc1cccc(NC(=O)c2cc(=O)[nH]c3cc(Br)ccc23)c1`, the IC50 with KYSE-410 and in the assay with KYSE-70 cell line was over 20 µM each time.

`O=C(Nc1cccc(OC(F)(F)F)c1)c1cc(=O)[nH]c2cc(Br)ccc12`: the IC50 in the assay on KYSE-410 is 14 µM; in the assay with KYSE-70 cell line, over 20 µM.

Turning to `O=C(Nc1cccc(F)c1)c1cc(=O)[nH]c2cc(-c3cccnc3F)ccc12`, the IC50 is 11.6 µM in the assay with KYSE-410 and over 20 µM with KYSE-70 cell line.

As for `COc1cccc2c(C(=O)Nc3cc(F)cc(F)c3)cc(=O)[nH]c12`, the IC50 in the assay with KYSE-410 and in the assay with KYSE-70 cell line was over 20 µM each time.

With `O=C(Nc1ccc(OC(F)(F)F)cc1)c1cc(=O)[nH]c2cc(Br)ccc12`, the IC50 in the assay with KYSE-410 and with KYSE-70 cell line was over 20 µM each time.

Consider `O=C(Nc1cccc(C(F)(F)F)c1)c1cc(=O)[nH]c2cc(Br)ccc12`, for which the IC50 with KYSE-410 and with KYSE-70 cell line was over 20 µM throughout.

As for `COc1ccc2c(C(=O)Nc3cc(F)cc(F)c3)cc(=O)[nH]c2n1`, the IC50 in the assay with KYSE-410 and in the assay on KYSE-70 cell line was over 20 µM each time.

As to `O=C(Nc1cc(F)cc(F)c1)c1cc(=O)[nH]c2cc(F)ccc12`, the IC50 in the assay with KYSE-410 and in the assay on KYSE-70 cell line was over 20 µM each time.
